In ChEMBL document CHEMBL1949532, “Novel dendrimeric lipopeptides with antifungal activity” (Bioorg Med Chem Lett, 2012):
In brackets after ≈: the same amount, converted by molar mass. Activity calls are given as the source filed them. No cut-off for these calls is given here. Starred links: 1 amine or outer side, 2 acyl side, 3 side chain; linkers in the order of their positions; H or OH if unused. Residues, ends and D or L forms follow the SMILES beside them. Groups on a side chain read outwards from the residue. *: point of attachment. εLys = N[C@@H](CCCCN[*:1])C(=O)[*:2]; ClZ = O=C(OCc1ccccc1Cl)*; Cbz = O=C(OCc1ccccc1)*

Tests used:
[1] = system: Klebsiella pneumoniae subsp. pneumoniae; experiment: Antibacterial activity against Klebsiella pneumoniae subsp. pneumoniae ATCC 13882 after 18 to 24 hrs by serial broth microdilution susceptibility test; format: functional
In short: (§1)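 MIC determined by serial microdilution in microplates. Candida inocula were prepared in L-glutamine-deficient RPMI-1640 medium.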

Pseudomonas aeruginosa = experiment: Antibacterial activity against Pseudomonas aeruginosa ATCC 27853 after 18 to 24 hrs by serial broth microdilution susceptibility test; format: functional; in short: as §1
Candida albicans [2] = experiment: Antifungal activity against Candida albicans ATCC 90028 after 24 to 48 hrs by serial broth microdilution susceptibility test; format: functional; in short: as §1
Escherichia coli [3] = experiment: Antibacterial activity against Escherichia coli ATCC BAA-198 after 18 to 24 hrs by serial broth microdilution susceptibility test; format: functional; in short: as §1
Candida parapsilosis = experiment: Antifungal activity against Candida parapsilosis ATCC 22019 after 24 to 48 hrs by serial broth microdilution susceptibility test; format: functional; conditions: Lodderomyces parapsilosis; in short: as §1
[4] = (§2) Inhibition of beta (1,3) glucan synthase in Candida albicans cell membrane using UDP-Glc as substrate assessed as aniline blue-glucan complex formation by microtiter-based fluorescence method
In short: (§3)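 β(1,3)-glucan synthase in the membrane fraction of C. albicans was assayed by a microtiter-based fluorescence method across a concentration range. Values are means of three independent experiments (SD); IC50 was determined.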

[5] = Toxicity in human erythrocytes assessed as hemolysis at 100 uM after 30 mins by spectrophotometry; format: cell-based, Erythrocyte; conditions: read-out: Activity
In short: (§4)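 Human erythrocytes suspended in PBS were exposed to lipopeptides at 0.001–0.4 mmol/l and hemolysis was measured.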

[6] = Toxicity in human erythrocytes assessed as hemolysis at 50 uM after 30 mins by spectrophotometry; format: cell-based, Erythrocyte; conditions: read-out: Activity; in short: as §4
Staphylococcus aureus [7] = experiment: Antibacterial activity against Staphylococcus aureus ATCC 43300 after 18 to 24 hrs by serial broth microdilution susceptibility test; format: functional; in short: as §1
Acinetobacter baumannii = experiment: Antibacterial activity against Acinetobacter baumannii ATCC 19606 after 18 to 24 hrs by serial broth microdilution susceptibility test; format: functional; conditions: ATCC 19606 = CIP 70.34 = JCM 6841; in short: as §1
Staphylococcus aureus [8] = experiment: Antibacterial activity against Staphylococcus aureus ATCC 25923 after 18 to 24 hrs by serial broth microdilution susceptibility test; format: functional; in short: as §1
Escherichia coli [9] = experiment: Antibacterial activity against Escherichia coli ATCC 25922 after 18 to 24 hrs by serial broth microdilution susceptibility test; format: functional; in short: as §1
[10] = system: Bordetella bronchiseptica; experiment: Antibacterial activity against Bordetella bronchiseptica ATCC 4617 after 18 to 24 hrs by serial broth microdilution susceptibility test; format: functional; in short: as §1
Pichia kudriavzevii = experiment: Antifungal activity against Candida krusei ATCC 6258 after 24 to 48 hrs by serial broth microdilution susceptibility test; format: functional; in short: as §1
[11] = Toxicity in human erythrocytes assessed as hemolysis at 300 uM after 30 mins by spectrophotometry; format: cell-based, Erythrocyte; conditions: read-out: Activity; in short: as §4
Candida albicans [12] = experiment: Antifungal activity against Candida albicans ATCC 10231 assessed as leakage of intracellular contents at 4 uM after 2 hrs by scanning electron microscopy; format: functional, organism-based
[13] = Toxicity in human erythrocytes assessed as hemolysis at above MIC after 30 mins by spectrophotometry; format: cell-based; conditions: erythrocyte, 0.5 h; in short: as §4
Candida albicans [14] = experiment: Antifungal activity against Candida albicans ATCC 10231 assessed as massive destruction of cell surface at 64 uM after 2 hrs by scanning electron microscopy; format: functional, organism-based
[15] = Toxicity in human erythrocytes suspended in L-glutamine deficient RPMI-1640 assessed as hemolysis after 30 mins by spectrophotometry relative to human erythrocytes suspended in PBS buffer; format: cell-based; conditions: erythrocyte, 0.5 h
In short: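 Hemolysis was measured for human erythrocytes resuspended in L-glutamine-deficient RPMI-1640 (the Candida MIC medium) and compared with erythrocytes suspended in PBS.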

Candida albicans [16] = experiment: Antifungal activity against Candida albicans ATCC 10231 assessed as alteration in cell envelope at 4 uM after 2 hrs by scanning electron microscopy; format: functional, organism-based
Candida albicans [17] = experiment: Antifungal activity against Candida albicans ATCC 10231 assessed as loss of integrity at 10 uM after 2 hrs by scanning electron microscopy; format: functional, organism-based
Candida albicans [18] = experiment: as §2; in short: as §3
Candida albicans [19] = experiment: Antifungal activity against Candida albicans ATCC 10231 assessed as morphological changes at < 7 uM after 6 hrs by calcofluor white and aniline blue staining-based fluorescence microscopy; format: functional, organism-based
In short: (§5)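 C. albicans ATCC 10231 yeast cells were incubated with compound for 6 h, at up to 2×MIC. Chitin was stained with Calcofluor White and glucan with Aniline Blue, then cells were examined by fluorescence microscopy against untreated controls.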

Candida albicans [20] = experiment: Antifungal activity against Candida albicans ATCC 10231 assessed as pseudohyphae formation at 14 uM after 6 hrs by calcofluor white and aniline blue staining-based fluorescence microscopy; format: functional, organism-based; in short: as §5
Candida albicans [21] = experiment: Antifungal activity against Candida albicans ATCC 10231 assessed as increase in intracellular potassium release after 30 mins; format: functional, organism-based
In short: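 Efflux of K+ from C. albicans cells was monitored continuously with a potassium-selective electrode. Release was expressed relative to a positive control, and EK50 was taken as the concentration releasing 50% of intracellular potassium.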

Row | SMILES | MIC [1] | MIC (Pseudomonas aeruginosa) | MIC (Candida albicans [2]) | MIC (Escherichia coli [3]) | MIC (Candida parapsilosis) | IC50 [4] | MIC (Staphylococcus aureus [7]) | MIC (Acinetobacter baumannii) | MIC (Staphylococcus aureus [8]) | MIC (Escherichia coli [9]) | MIC [10] | MIC (Pichia kudriavzevii) | Activity [15] | further results
1 | CCCCCCCCCCCCNC(=O)[C@H](Cc1ccccc1)NC(=O)[C@H](CCCCNC(=O)[C@H](CCCCN)NC(=O)OCc1ccccc1Cl)NC(=O)[C@H](CCCCN)NC(=O)OCc1ccccc1Cl | > 256 µM | 64 µM (≈ 67.5 µg/mL) | 8 µM (≈ 8.43 µg/mL) | 32 µM (≈ 33.7 µg/mL) | 8 µM (≈ 8.43 µg/mL) | 50 µM | 16 µM (≈ 16.9 µg/mL) | > 256 µM | 32 µM (≈ 33.7 µg/mL) | 32 µM (≈ 33.7 µg/mL) | 8 µM (≈ 8.43 µg/mL) | 8 µM (≈ 8.43 µg/mL) | – | hemolysis at 0.5 h, 100 µM [5]: 13%; hemolysis at 0.5 h, 50 µM [6]: 10%
2 | NCCCC[C@H](NC(=O)OCc1ccccc1)C(=O)NCCCC[C@H](NC(=O)[C@H](CCCCN)NC(=O)OCc1ccccc1)C(=O)N[C@@H](Cc1ccccc1)C(N)=O (Cbz-Lys-Lys([Lys-Cbz])-Phe-NH2) | > 144 µM | > 144 µM | > 128 µM | > 144 µM | > 144 µM | – | > 144 µM | > 144 µM | > 144 µM | > 144 µM | 144 µM (≈ 118 µg/mL) | > 144 µM | – | –
3 | CCCCCCCCNC(=O)[C@H](Cc1ccccc1)NC(=O)[C@H](CCCCNC(=O)[C@@H](N)CCCCN)NC(=O)[C@@H](N)CCCCN | > 256 µM | > 256 µM | 256 µM (≈ 169 µg/mL) | > 256 µM | 64 µM (≈ 42.3 µg/mL) | – | 128 µM (≈ 84.6 µg/mL) | > 256 µM | 128 µM (≈ 84.6 µg/mL) | > 256 µM | 32 µM (≈ 21.2 µg/mL) | 128 µM (≈ 84.6 µg/mL) | – | hemolysis at 0.5 h, 300 µM [11]: 10%
4 | CCCCCCCCCCCCNC(=O)[C@H](Cc1ccccc1)NC(=O)[C@H](CCCCNC(=O)[C@H](CCCCN)NC(=O)OCc1ccccc1)NC(=O)[C@H](CCCCN)NC(=O)OCc1ccccc1.Cl.Cl | 121 µM | 64 µM | 8 µM | 8 µM | 8 µM | 50 µM | 8 µM | 121 µM | 15 µM | 30 µM | 7 µM | 8 µM | Non-toxic | Activity (Candida albicans [12]): Active; Activity [13]: Toxic; Activity (Candida albicans [14]): Active; Activity (Candida albicans [16]): Active
5 | NC(=O)[C@H](Cc1ccccc1)NC(=O)[C@H](CCCCNC(=O)[C@@H](N)CCCCNC(=O)OCc1ccccc1Cl)NC(=O)[C@@H](N)CCCCNC(=O)OCc1ccccc1Cl (H-Lys(ClZ)-Lys([εLys-ClZ])-Phe-NH2) | 34 µM (≈ 30.1 µg/mL) | 67 µM (≈ 59.4 µg/mL) | 33 µM (≈ 29.2 µg/mL) | 16 µM (≈ 14.2 µg/mL) | 33 µM (≈ 29.2 µg/mL) | – | 17 µM (≈ 15.1 µg/mL) | 67 µM (≈ 59.4 µg/mL) | 33 µM (≈ 29.2 µg/mL) | 33 µM (≈ 29.2 µg/mL) | 8 µM (≈ 7.09 µg/mL) | 33 µM (≈ 29.2 µg/mL) | – | –
6 | CCCCCCCCCCCCNC(=O)[C@H](Cc1ccccc1)NC(=O)[C@H](CCCCNC(=O)[C@@H](N)CCCCN)NC(=O)[C@@H](N)CCCCN.Cl.Cl.Cl.Cl | > 256 µM | 64 µM | 16 µM | 64 µM | 4 µM | – | 4 µM | > 256 µM | 8 µM | 32 µM | 8 µM | 4 µM | Non-toxic | Activity [13]: Toxic
7 | OC(Cn1cncn1)(Cn1cncn1)c1ccc(F)cc1F [FLUCONAZOLE] | – | – | 13 µM (≈ 3.98 µg/mL) | – | – | – | – | – | – | – | – | – | – | –
8 | CCCCCCCCCCCCNC(=O)[C@H](Cc1ccccc1)NC(=O)[C@H](CCCCNC(=O)[C@@H](N)CCCCNC(=O)OCc1ccccc1Cl)NC(=O)[C@@H](N)CCCCNC(=O)OCc1ccccc1Cl.Cl.Cl | 114 µM | 114 µM | 7 µM | 64 µM | 7 µM | 51 µM | 28 µM | 114 µM | 28 µM | 56 µM | 14 µM | 7 µM | Toxic | Activity (Candida albicans [12]): Active; Activity (Candida albicans [17]): Active; inhibition (Candida albicans [18]): Dose-dependent effect; hemolysis at 0.5 h, 100 µM [5]: 10%; Activity (Candida albicans [19]): inactive; Activity (Candida albicans [20]): Active; Activity (Candida albicans [21]): Dose-dependent effect; EC50 (Candida albicans [21]; Candida albicans, ATCC 10231, 0.5 h): 13 µM; Activity (Candida albicans [16]): Active
